MC4R barr agon: agonists of human melanocortin 4 receptor (MC4R) beta-arrestin. activation, % at 8.9 µM. AID 540308. U2OS MC4R beta-arrestin complementation, luminescence; percent of melanotan II response, DMSO zero. P32245. actives 0.98% (n = 360,000);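 active = activation above a per-plate cutoff, the mean activation of sample wells on that plate plus 3 SD, cut at about 8% in these data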
PfG6PD inh: PfG6PD (Plasmodium falciparum) enzyme inhibition. PfGluPho enzyme, NADPH resazurin-diaphorase fluorescence. inhibition, % at 20 µM. actives 0.78% (n = 350,000). AID 504690;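 active = inhibition reaching at least a set limit at 20 µM in the primary screen, cut at about 59% in these data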;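 note: 0% = DMSO wells with substrate and 100% = DMSO wells lacking glucose-6-phosphate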
ABHD5 PLIN5 PPI: blocks binding of human ABHD5 to perilipin-5. Q00G26+Q8WTS1. Split G. princeps luciferase complementation, luminescence, 4 h. inhibition, % at 4 µM. actives 0.78% (n = 360,000). AID 602281;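 active = inhibition above the mean inhibition across every tested compound plus 3 SD, cut at about 22% in these data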;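 note: 0% = DMSO only wells and the 100% control is not disclosed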
Target sequence (Q00G26 whole entry, looked up): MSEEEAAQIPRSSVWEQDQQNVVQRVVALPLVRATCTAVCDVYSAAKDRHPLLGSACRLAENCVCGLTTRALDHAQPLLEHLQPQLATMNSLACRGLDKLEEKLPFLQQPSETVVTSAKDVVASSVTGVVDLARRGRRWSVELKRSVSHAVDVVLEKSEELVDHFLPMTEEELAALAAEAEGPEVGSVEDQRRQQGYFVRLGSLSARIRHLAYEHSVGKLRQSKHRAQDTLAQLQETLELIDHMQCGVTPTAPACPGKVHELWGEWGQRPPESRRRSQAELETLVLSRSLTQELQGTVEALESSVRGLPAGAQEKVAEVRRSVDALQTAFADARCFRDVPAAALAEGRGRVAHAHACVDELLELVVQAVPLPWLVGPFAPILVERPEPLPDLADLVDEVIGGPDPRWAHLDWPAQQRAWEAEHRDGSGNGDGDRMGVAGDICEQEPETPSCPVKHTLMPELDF
Target sequence (Q8WTS1 whole entry, looked up): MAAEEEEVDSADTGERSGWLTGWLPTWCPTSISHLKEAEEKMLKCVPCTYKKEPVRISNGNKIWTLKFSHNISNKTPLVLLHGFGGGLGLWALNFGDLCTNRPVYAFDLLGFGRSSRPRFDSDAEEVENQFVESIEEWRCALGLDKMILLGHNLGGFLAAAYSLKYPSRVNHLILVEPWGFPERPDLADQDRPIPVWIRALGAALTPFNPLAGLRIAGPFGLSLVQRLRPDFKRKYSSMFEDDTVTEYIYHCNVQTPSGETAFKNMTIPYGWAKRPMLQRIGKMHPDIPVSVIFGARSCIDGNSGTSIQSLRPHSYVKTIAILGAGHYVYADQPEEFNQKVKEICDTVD
MC4R antag cAMP: human MC4R antagonism in cAMP assay; P32245; MC4R-expressing cells, MTII-stimulated cAMP, LANCE TR-FRET; inhibition, % at 6.5 µM; actives 0.48% (n = 360,000);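 active = inhibition above its plate's cutoff, the mean of tested wells on that plate plus 3 SD, cut at about 29% in these data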;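 note: 0% = Melanotan II alone and 100% = Melanotan II plus saturating MCL0020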
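Material: U2OS-MC4R stable cell line | Reagent: Melanotan II challenge after compound preincubation | Doses: One concentration, 6.5 µM nominal | Incubation: 30-min compound preincubation, 1-h Melanotan II challenge, 1-h detection, room temperature | Signal: TR-FRET cAMP assay | Replicates: One well per compound, no replicates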
Beta2AR agonist: human beta-2 adrenergic receptor agonism by FAP; AID 504454; P07550; actives 0.43% (n = 340,000); response, % (test concentration not listed); Am2.2-beta2AR cells, FAP receptor internalization, flow cytometry;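 active = response above a set limit, near 3 SD of response in nonfluorescent compounds, cut at about 42% in these data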
B2AR ag CP1: agonists of human beta-2 adrenergic receptor; shares compounds with Beta2AR agonist; Am2.2-beta2AR cells, FAP surface receptor, flow cytometry; stronger effect = lower value; percent response (surface receptor), % at 10 µM; actives 25% (n = 1,100); AID 540358;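 active = surface receptor percent response at or below 58%, roughly 3 SD from nonfluorescent compounds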
FAP fluor counter: flagged in Am2.2 fluorescence counterscreen for beta-2AR agonists. calls only at 10 µM. Am2.2 cells, FAP fluorogen flow cytometry; stronger effect = lower value. AID 588765. shares compounds with Beta2AR agonist. 1,100 tested, under 10 active;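 active = percent response below a set limit in fluorescence channel 1 and below 50% in channel 8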
Starred values were filed as active, the others as inactive; i = inactive; x = no result shown. In the library only some 3% were active in any assay of this set; here they are far more common.

SMILES	MC4R barr agon	PfG6PD inh	ABHD5 PLIN5 PPI	MC4R antag cAMP	Beta2AR agonist	B2AR ag CP1	FAP fluor counter
O=C(CNC(=O)N1CC(=O)Nc2ccccc21)Nc1ccccc1F	-1	-38	-1	17	42*	107	i
O=C(O)C1c2ccccc2C(=O)N(Cc2ccc(F)cc2)C1c1ccncc1 (centres undefined)	2	-13	5	-1	-1	x	x
COc1ccc(-c2cc(C(F)(F)F)nc(S(=O)(=O)CCC(=O)N3CCOCC3)n2)cc1	2	-6	7	3	25	89	i
Cc1ccc(C)c(NC(=O)C(c2ccccc2)N2CCOCC2)c1 (centres undefined)	-2	-5	-2	3	-6	104	i
COc1cc(CNCCc2ccc(S(N)(=O)=O)cc2)ccc1OCc1ccc(Cl)cc1	2	14	15	18	55*	93	i
CCc1ccccc1Nc1nn2c(=O)c3ccc(C(=O)NCc4ccccn4)cc3nc2s1	-3	11	-4	1	-1	x	x
Cc1ccc(S(=O)(=O)Nc2ccccc2C(=O)Nc2nc(-c3ccc(F)cc3)cs2)cc1	0	-18	-4	17	18	x	x
NC(=O)CC(NC(=O)Cc1ccc(Br)cc1)c1ccc(N2CCN(c3ccccn3)CC2)c([N+](=O)[O-])c1 (centres undefined)	-1	11	4	8	63*	89	i
CCOc1ccc(Br)cc1S(=O)(=O)Nc1cccnc1	1	-11	0	-1	-1	x	x
CCC(CC)C(=O)Nc1cc(OC)c(OC)cc1C(=O)O	-1	13	3	6	92*	99	i
CSCCC(NC(=O)c1ccccc1)C(=O)N1CC(C)OC(C)C1 (centres undefined)	-3	-6	0	0	-8	x	x
CC1CCC(NC(=O)CCNC(=O)c2ccc(Br)cc2)CC1 (centres undefined)	0	-14	-8	0	-17	x	x
CCOc1cc(C2C(C(=O)c3ccco3)=C(O)C(=O)N2CC2CCCO2)ccc1O (centres undefined)	-1	23	9	8	3	x	x
CCOC(=O)N1CCN(C(=O)CN(C)S(=O)(=O)c2ccc(Cl)cc2)CC1	0	2	7	1	82*	15*	i
CCCCC(=O)Nc1ccc(S(=O)(=O)N2CCCCC2c2cccnc2)cc1 (centres undefined)	-4	27	-3	3	129*	27*	i
O=C(COc1ccc2ccc(=O)oc2c1)Nc1ccc(CCO)cc1	-2	-4	1	-2	-1	x	x
CC1=C(C(=O)Nc2ccc(C(=O)N3CCN(c4ccccc4F)CC3)cc2)SCCO1	0	9	-1	9	73*	21*	i
Cc1cc(C)c2c(N)c(-c3nnc(SCc4ccc(Cl)cc4)n3C)sc2n1	-3	8	2	5	111*	21*	i
O=C(CCNC(=O)c1ccc(Br)cc1)Nc1ccc(S(=O)(=O)N2CCOCC2)cc1	-4	5	-2	7	5	x	x
COc1ccccc1Nc1n[nH]c(=S)s1	-5	51	1	18	-5	x	x
Cc1ccccc1N1CCN(c2ncnc3c2cnn3Cc2ccc(Cl)cc2)CC1	0	5	-2	4	44*	98	i
O=C1OCCC1Sc1nc2ccccc2c(=O)n1Cc1ccc(F)cc1 (centres undefined)	0	5	3	3	-22	x	x
CC(=O)Nc1cc(-c2cccc(C)c2)cn2c(-c3ccc(S(C)(=O)=O)cc3)cnc12	2	x	0	12	x	x	x
Cc1ccc(S(=O)(=O)c2ccc([N+](=O)[O-])o2)cc1	-3	49	85*	88*	86*	16*	i
COC(=O)C[C@H](NC(=O)Cn1cc(C)c(=O)[nH]c1=O)C(=O)OC	-2	2	-4	-10	-3	x	x
SMILES	MC4R barr agon	PfG6PD inh	ABHD5 PLIN5 PPI	MC4R antag cAMP	Beta2AR agonist	B2AR ag CP1	FAP fluor counter
COC(=O)[C@@H](NC(=O)c1cc(COc2cncc(Cl)c2)on1)c1ccccc1	0	-16	-3	10	2	97	i
O=C(NCc1ccc(Cl)cc1)c1cnn2ccccc12	-1	3	7	14	-10	x	x
COc1ccc(C2=NN(C(=O)c3cccs3)C(c3ccc(OC)cc3)C2)cc1 (centres undefined)	-2	4	-3	18	44*	43*	i
Cc1cc(N2C(=O)NC(=O)CC2C)c(C)cc1C(C)C (centres undefined)	-1	1	-1	-1	-3	x	x
COC(=O)c1ccc(C(=O)OC)c(NC(=O)CSc2cccc[n+]2[O-])c1	-1	32	-2	3	4	102	i
CC(c1ccon1)N(C)C(=O)c1cccc(OC2CCN(S(C)(=O)=O)CC2)c1 (centres undefined)	0	5	-6	17	x	x	x
O=C(NC1(Cc2ccc(O)cc2)CCCCC1)c1ccccc1	0	-19	0	-2	43*	41*	i
COc1ccc(OCC(=O)Nc2ccc3c(c2)nc(CCN2CCN(C)CC2)n3C)cc1	-1	-16	3	18	52*	107	i
CN(CCOc1ccc(-c2ccn(S(=O)(=O)c3cccc4ccccc34)n2)cc1)c1ccccn1	-1	20	2	4	76*	39*	i
CCOC(=O)c1cnc(-n2nc(C)cc2C)nc1NC	-2	-3	2	0	-8	105	i
Cc1ccc(NC(=O)c2ccc(N3CCOCC3)c([N+](=O)[O-])c2)cc1S(=O)(=O)N1CCOCC1	-2	22	4	-2	49*	20*	i
CC(Oc1ccc(Cl)cc1Cl)c1nc(-c2ccc(NC(=O)c3ccco3)cc2)no1 (centres undefined)	1	5	-5	5	66*	59	i
COc1cccc(OC)c1C(=O)Nc1ccc(NC(=O)c2ccco2)cc1	-1	7	-3	-1	-10	99	i
CCOc1ccc(NC(=O)c2sc3nc(C)nc(N4CCOCC4)c3c2C)cc1	-1	-6	1	6	69*	99	i
O=[N+]([O-])c1ccc(N/N=C/c2cccnc2)cc1	-2	31	-3	-6	-5	x	x
Cc1ccc(Cn2nc(C)c(NC(=O)CSc3nc4c(c(C(F)(F)F)n3)CCc3ccccc3-4)c2C)cc1	-1	-1	-1	5	46*	73	i
CC(NC(=O)c1ccc2c(c1)OCCO2)c1ccc(S(N)(=O)=O)cc1 (centres undefined)	-2	-8	-1	-7	0	x	x
